# System: HEK-293T
# Assay: Multiplex assay against HEK293T
# Type: toxicity, cell-based
# Settings: human
# Summary of the method: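 Live cells carried four stains from seeding: Hoechst33342, BioTracker Green Microtubule Cytoskeleton Dye, MitoTracker Red and Annexin V Alexa Fluor 680. They were imaged on a CQ1 microscope at 37°C and 5% CO2 after compound addition. Using CellPathfinder machine-learning gating, cells were split into Hoechst high-intensity objects or normal cells, normal cells into healthy, pyknosed or fragmented nuclei, and pyknosed cells into mitotic or apoptotic; tubulin, mitochondrial-mass and membrane-permeability phenotypes are per cents of healthy-nucleus cells.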
# [1] = 12 h, 1 µM, compound concentration 1 uM, replicate 1
# [2] = 12 h, 1 µM, compound concentration 1 uM, replicate 2
# [3] = 12 h, 10 µM, compound concentration 10 uM, replicate 1
# [4] = 12 h, 10 µM, compound concentration 10 uM, replicate 2
# [5] = 24 h, 1 µM, compound concentration 1 uM, replicate 1
# [6] = 24 h, 1 µM, compound concentration 1 uM, replicate 2
# [7] = 24 h, 10 µM, compound concentration 10 uM, replicate 1
# [8] = 24 h, 10 µM, compound concentration 10 uM, replicate 2
# [9] = 48 h, 1 µM, compound concentration 1 uM, replicate 1
# [10] = 48 h, 1 µM, compound concentration 1 uM, replicate 2
# [11] = 48 h, 10 µM, compound concentration 10 uM, replicate 1
# [12] = 48 h, 10 µM, compound concentration 10 uM, replicate 2
compound,measurement,setting,value
CN1CCN2c3ccccc3Cc3ccccc3C2C1.Cl (centres undefined) [MIANSERIN HYDROCHLORIDE],Population Apoptotic (%),[1],23%
same,Population Fragmented Nuclei (%),[1],5%
same,Population Healthy Nuclei (%),[1],79%
same,Population Hoechst High Intensity Objects (%),[1],5%
same,Population Membrane Permeable-Phenotype (%),[1],0%
same,Population Mitochondria Different-Phenotype (%),[1],36%
same,Population Mitotic Cells (%),[1],76%
same,Population Normal (%),[1],94%
same,Population Pyknosed Nuclei (%),[1],14%
same,Population Tubulin-Different-Phenotype (%),[1],21%
same,Total Cell Count,[1],338
same,Population Apoptotic (%),[2],46%
same,Population Fragmented Nuclei (%),[2],7%
same,Population Healthy Nuclei (%),[2],77%
same,Population Hoechst High Intensity Objects (%),[2],10%
same,Population Mitochondria Different-Phenotype (%),[2],63%
same,Population Mitotic Cells (%),[2],53%
same,Population Normal (%),[2],89%
same,Population Tubulin-Different-Phenotype (%),[2],17%
same,Total Cell Count,[2],376
same,Population Apoptotic (%),[3],34%
same,Population Fragmented Nuclei (%),[3],5%
same,Population Healthy Nuclei (%),[3],81%
same,Population Hoechst High Intensity Objects (%),[3],9%
same,Population Membrane Permeable-Phenotype (%),[3],1%
same,Population Mitochondria Different-Phenotype (%),[3],45%
same,Population Mitotic Cells (%),[3],65%
same,Population Normal (%),[3],90%
same,Population Pyknosed Nuclei (%),[3],13%
same,Population Tubulin-Different-Phenotype (%),[3],40%
same,Total Cell Count,[3],410
same,Population Apoptotic (%),[4],42%
same,Population Healthy Nuclei (%),[4],85%
same,Population Hoechst High Intensity Objects (%),[4],4%
same,Population Membrane Permeable-Phenotype (%),[4],0%
same,Population Mitochondria Different-Phenotype (%),[4],53%
same,Population Mitotic Cells (%),[4],57%
same,Population Normal (%),[4],95%
same,Population Pyknosed Nuclei (%),[4],8%
same,Population Tubulin-Different-Phenotype (%),[4],28%
same,Total Cell Count,[4],491
same,Population Apoptotic (%),[5],22%
same,Population Fragmented Nuclei (%),[5],9%
same,Population Healthy Nuclei (%),[5],80%
same,Population Hoechst High Intensity Objects (%),[5],1%
same,Population Membrane Permeable-Phenotype (%),[5],0%
same,Population Mitochondria Different-Phenotype (%),[5],21%
same,Population Mitotic Cells (%),[5],77%
same,Population Normal (%),[5],98%
same,Population Pyknosed Nuclei (%),[5],10%
same,Population Tubulin-Different-Phenotype (%),[5],14%
same,Total Cell Count,[5],479
same,Population Apoptotic (%),[6],26%
same,Population Fragmented Nuclei (%),[6],10%
same,Population Hoechst High Intensity Objects (%),[6],8%
same,Population Mitochondria Different-Phenotype (%),[6],37%
same,Population Mitotic Cells (%),[6],73%
same,Population Normal (%),[6],91%
same,Population Pyknosed Nuclei (%),[6],9%
same,Population Tubulin-Different-Phenotype (%),[6],16%
same,Total Cell Count,[6],486
same,Population Apoptotic (%),[7],24%
same,Population Fragmented Nuclei (%),[7],8%
same,Population Healthy Nuclei (%),[7],77%
same,Population Hoechst High Intensity Objects (%),[7],5%
same,Population Membrane Permeable-Phenotype (%),[7],0%
same,Population Mitochondria Different-Phenotype (%),[7],31%
same,Population Mitotic Cells (%),[7],75%
same,Population Normal (%),[7],94%
same,Population Pyknosed Nuclei (%),[7],14%
same,Population Tubulin-Different-Phenotype (%),[7],34%
same,Total Cell Count,[7],486
same,Population Apoptotic (%),[8],32%
same,Population Fragmented Nuclei (%),[8],5%
same,Population Healthy Nuclei (%),[8],84%
same,Population Hoechst High Intensity Objects (%),[8],3%
same,Population Mitochondria Different-Phenotype (%),[8],36%
same,Population Mitotic Cells (%),[8],67%
same,Population Normal (%),[8],96%
same,Population Pyknosed Nuclei (%),[8],10%
same,Population Tubulin-Different-Phenotype (%),[8],21%
same,Total Cell Count,[8],612
same,Population Apoptotic (%),[9],13%
same,Population Fragmented Nuclei (%),[9],15%
same,Population Healthy Nuclei (%),[9],77%
same,Population Hoechst High Intensity Objects (%),[9],1%
same,Population Membrane Permeable-Phenotype (%),[9],1%
same,Population Mitochondria Different-Phenotype (%),[9],15%
same,Population Mitotic Cells (%),[9],86%
same,Population Normal (%),[9],98%
same,Population Pyknosed Nuclei (%),[9],6%
same,Population Tubulin-Different-Phenotype (%),[9],9%
same,Total Cell Count,[9],812
same,Population Apoptotic (%),[10],37%
same,Population Fragmented Nuclei (%),[10],16%
same,Population Healthy Nuclei (%),[10],78%
same,Population Hoechst High Intensity Objects (%),[10],3%
same,Population Membrane Permeable-Phenotype (%),[10],0%
same,Population Mitochondria Different-Phenotype (%),[10],18%
same,Population Mitotic Cells (%),[10],62%
same,Population Normal (%),[10],96%
same,Population Pyknosed Nuclei (%),[10],4%
same,Total Cell Count,[10],761
same,Population Apoptotic (%),[11],24%
same,Population Fragmented Nuclei (%),[11],14%
same,Population Healthy Nuclei (%),[11],76%
same,Population Hoechst High Intensity Objects (%),[11],2%
same,Population Membrane Permeable-Phenotype (%),[11],0%
same,Population Mitochondria Different-Phenotype (%),[11],18%
same,Population Mitotic Cells (%),[11],75%
same,Population Normal (%),[11],97%
same,Population Pyknosed Nuclei (%),[11],8%
same,Population Tubulin-Different-Phenotype (%),[11],17%
same,Total Cell Count,[11],702
same,Population Apoptotic (%),[12],35%
same,Population Healthy Nuclei (%),[12],79%
same,Population Hoechst High Intensity Objects (%),[12],1%
same,Population Membrane Permeable-Phenotype (%),[12],1%
same,Population Mitochondria Different-Phenotype (%),[12],14%
same,Population Mitotic Cells (%),[12],64%
same,Population Normal (%),[12],98%
same,Population Pyknosed Nuclei (%),[12],6%
same,Population Tubulin-Different-Phenotype (%),[12],11%
same,Total Cell Count,[12],860
